Assay results taken from ChEMBL document CHEMBL3124843, “Synthesis, cytostatic, antimicrobial, and anti-HCV activity of 6-substituted 7-(het)aryl-7-deazapurine ribonucleosides” (J Med Chem, 2014).
Calls of active or inactive are those of the source. How the calls were made is not given here.

Legend:
Staphylococcus aureus [1] = experiment: Antibacterial activity against Staphylococcus aureus CCM 3953 after 24 hrs; type: functional, organism-based
CCRF-CEM = experiment: Cytostatic activity against human CCRF-CEM cells after 72 hrs by MTT assay; type: functional, cell-based
Summary of the method: (§1)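 IC50 is the concentration that cuts cell growth by 50%, read by quantitative metabolic MTT staining after a 3-day treatment. The resistant sublines were made by raising the concentration of the cytotoxic drug step by step. CEM-DNR-bulk (daunorubicin-selected) stably overexpresses mrp-1. K562-TAX (paclitaxel-selected) expresses only mdr-1. HCT116p53−/− carries null p53 alleles. BJ and MRC-5 are nonmalignant fibroblasts.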

A549 = experiment: Cytostatic activity against human A549 cells after 72 hrs by MTT assay; type: functional, cell-based; conditions: A549, 72 h; summary of the method: as §1
HL-60 = experiment: Antiproliferative activity against human HL60 cells after 72 hrs by XTT assay; type: functional, cell-based; conditions: HL-60, 72 h
Summary of the method: (§2)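 Antiproliferative test on HL-60 promyelocytic leukemia and HeLa S3 cervical carcinoma cells growing in liquid suspension.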

K562 [2] = experiment: Cytostatic activity against paclitaxel-resistant human K562 cells after 72 hrs by MTT assay; type: functional, cell-based; conditions: K562, 72 h; summary of the method: as §1
Candida tropicalis = experiment: Antifungal activity against Candida tropicalis after 48 hrs; type: functional, organism-based
Hepatitis C virus [3] = experiment: Antiviral activity against Hepatitis C virus subtype 2a infected in human HuH7 cells; type: functional, organism-based, Hepacivirus hominis; conditions: genotype 2a, Huh-7
Candida parapsilosis = experiment: Antifungal activity against Candida parapsilosis after 48 hrs; type: functional, organism-based
[4] = Cytotoxicity against human HuH7 cells infected with Hepatitis C virus subtype 1b; type: cell-based, Huh-7
K562 [5] = experiment: Cytostatic activity against human K562 cells after 72 hrs by MTT assay; type: functional, cell-based; conditions: K562, 72 h; summary of the method: as §1
Enterococcus faecalis = experiment: Antibacterial activity against Enterococcus faecalis CCM 4224 after 24 hrs; type: functional, organism-based
[6] = tested on: Staphylococcus haemolyticus; experiment: Antibacterial activity against methicillin-resistant Staphylococcus haemolyticus A/16568 after 24 hrs; type: functional, organism-based
Hepatitis C virus [7] = experiment: Antiviral activity against Hepatitis C virus subtype 1b infected in human HuH7 cells; type: functional, organism-based, Hepacivirus hominis; conditions: genotype 1b, Huh-7
HepG2 = experiment: Antiproliferative activity against human HepG2 cells after 72 hrs by XTT assay; type: functional, cell-based; conditions: HepG2, 72 h
Escherichia coli [8] = experiment: Antibacterial activity against Escherichia coli CCM 3954 after 24 hrs; type: functional, organism-based
[9] = Cytostatic activity against human CEM-DNR-bulk cells after 72 hrs by MTT assay; type: functional, cell-based; summary of the method: as §1
HCT-116 [10] = experiment: Cytostatic activity against p53-deficient human HCT116 cells after 72 hrs by MTT assay; type: functional, cell-based; conditions: HCT-116, 72 h; summary of the method: as §1
Pseudomonas aeruginosa [11] = experiment: Antibacterial activity against Pseudomonas aeruginosa CCM 3955 after 24 hrs; type: functional, organism-based
[12] = Cytotoxicity against human HuH7 cells infected with Hepatitis C virus subtype 2a; type: cell-based, Huh-7
[13] = Antiproliferative activity against human HeLaS3 cells after 72 hrs by XTT assay; type: functional, cell-based; conditions: HeLa S3, 72 h; summary of the method: as §2
Escherichia coli [14] = experiment: Antibacterial activity against multi-resistant Escherichia coli C/16702 after 24 hrs; type: functional, organism-based
MRC5 = experiment: Cytostatic activity against human MRC5 cells after 72 hrs by MTT assay; type: ADME, cell-based; conditions: MRC5, 72 h; summary of the method: as §1
Candida albicans = experiment: Antifungal activity against Candida albicans after 48 hrs; type: functional, organism-based
Staphylococcus aureus [15] = experiment: Antibacterial activity against methicillin-resistant Staphylococcus aureus MRSA 4591 after 24 hrs; type: functional, organism-based
Pseudomonas aeruginosa [16] = experiment: Antibacterial activity against multi-resistant Pseudomonas aeruginosa A/16575 after 24 hrs; type: functional, organism-based
HCT-116 [17] = experiment: Cytostatic activity against human HCT116 cells after 72 hrs by MTT assay; type: functional, cell-based; conditions: HCT-116, 72 h; summary of the method: as §1
BJ = experiment: Cytostatic activity against human BJ cells after 72 hrs by MTT assay; type: ADME, cell-based; summary of the method: as §1
Pichia kudriavzevii = experiment: Antifungal activity against Candida crusei after 48 hrs; type: functional, organism-based

Row | SMILES | Activity (Staphylococcus aureus [1]) | IC50 (CCRF-CEM) [µM] | IC50 (A549) [µM] | IC50 (HL-60) [µM] | IC50 (K562 [2]) [µM] | Activity (Candida tropicalis) | EC50 (Hepatitis C virus [3]) [µM] | Activity (Candida parapsilosis) | CC50 [4] [µM] | IC50 (K562 [5]) [µM] | Activity (Enterococcus faecalis) | Activity [6] | EC50 (Hepatitis C virus [7]) [µM] | IC50 (HepG2) [µM] | Activity (Escherichia coli [8]) | IC50 [9] [µM] | IC50 (HCT-116 [10]) [µM] | Activity (Pseudomonas aeruginosa [11]) | CC50 [12] [µM] | IC50 [13] [µM] | other results
1 | CNc1ncnc2c1c(-c1cc3ccccc3o1)cn2[C@@H]1O[C@H](CO)[C@@H](O)[C@H]1O | inactive | > 20 | > 20 | 8.95 | > 20 | inactive | 13.6 | inactive | > 44 | > 20 | inactive | inactive | 2.05 | > 20 | inactive | > 20 | > 20 | inactive | > 44 | > 20 | Activity (Escherichia coli [14]): inactive; IC50 (MRC5): 75.3 µM; Activity (Candida albicans): inactive; Activity (Staphylococcus aureus [15]): inactive; Activity (Pseudomonas aeruginosa [16]): inactive; IC50 (HCT-116 [17]): > 20 µM; IC50 (BJ): 75.6 µM; Activity (Pichia kudriavzevii): inactive
2 | COc1nc(N)nc2c1c(-c1cc3ccccc3o1)cn2[C@@H]1O[C@H](CO)[C@@H](O)[C@H]1O | inactive | 12.7 | > 20 | > 20 | 15.5 | inactive | 20.7 | inactive | > 44 | 14.6 | inactive | inactive | 8.98 | > 20 | inactive | 16.7 | > 20 | inactive | > 44 | > 20 | Activity (Escherichia coli [14]): inactive; IC50 (MRC5): 22.7 µM; Activity (Candida albicans): inactive; Activity (Staphylococcus aureus [15]): inactive; Activity (Pseudomonas aeruginosa [16]): inactive; IC50 (HCT-116 [17]): > 20 µM; IC50 (BJ): 25.6 µM; Activity (Pichia kudriavzevii): inactive
3 | Cc1nc(N)c2c(-c3ccoc3)cn([C@@H]3O[C@H](CO)[C@@H](O)[C@H]3O)c2n1 | inactive | > 100 | > 20 | > 20 | > 20 | inactive | > 44 | inactive | > 44 | > 20 | inactive | inactive | > 44 | > 20 | inactive | > 20 | > 20 | inactive | > 44 | > 20 | Activity (Escherichia coli [14]): inactive; IC50 (MRC5): > 100 µM; Activity (Candida albicans): inactive; Activity (Staphylococcus aureus [15]): inactive; Activity (Pseudomonas aeruginosa [16]): inactive; IC50 (HCT-116 [17]): > 20 µM; IC50 (BJ): > 100 µM; Activity (Pichia kudriavzevii): inactive
4 | CSc1ncnc2c1c(I)cn2[C@@H]1O[C@H](CO)[C@@H](O)[C@H]1O | inactive | > 20 | > 20 | 0.05 | 7.73 | inactive | > 44 | inactive | > 44 | 10.5 | inactive | inactive | 19.2 | > 20 | inactive | > 20 | > 20 | inactive | > 44 | 0.25 | Activity (Escherichia coli [14]): inactive; IC50 (MRC5): > 100 µM; Activity (Candida albicans): inactive; Activity (Staphylococcus aureus [15]): inactive; Activity (Pseudomonas aeruginosa [16]): inactive; IC50 (HCT-116 [17]): > 20 µM; IC50 (BJ): 86.1 µM; Activity (Pichia kudriavzevii): inactive
5 | COc1ncnc2c1ccn2[C@@H]1O[C@H](CO)[C@@H](O)[C@H]1O | inactive | > 20 | > 20 | > 20 | > 20 | inactive | > 44 | inactive | > 44 | > 20 | inactive | inactive | > 44 | > 20 | inactive | > 20 | > 20 | inactive | > 44 | > 20 | Activity (Escherichia coli [14]): inactive; IC50 (MRC5): > 100 µM; Activity (Candida albicans): inactive; Activity (Staphylococcus aureus [15]): inactive; Activity (Pseudomonas aeruginosa [16]): inactive; IC50 (HCT-116 [17]): > 20 µM; IC50 (BJ): > 100 µM; Activity (Pichia kudriavzevii): inactive
6 | Cc1ncnc2c1c(-c1ccco1)cn2[C@@H]1O[C@H](CO)[C@@H](O)[C@H]1O | inactive | 0.04 | 0.11 | 0.21 | 0.11 | inactive | 0.15 | inactive | 6.62 | 0.04 | inactive | inactive | 0.07 | 0.3 | inactive | 0.07 | 0.04 | inactive | 43.6 | 1.33 | Activity (Escherichia coli [14]): inactive; IC50 (MRC5): 0.61 µM; Activity (Candida albicans): inactive; Activity (Staphylococcus aureus [15]): inactive; Activity (Pseudomonas aeruginosa [16]): inactive; IC50 (HCT-116 [17]): 0.04 µM; IC50 (BJ): 0.07 µM; Activity (Pichia kudriavzevii): inactive
